Legend:
[1] = target: Mitogen-activated protein kinase 14 (Homo sapiens, UniProt Q16539); assay: Inhibition of recombinant human p38-alpha expressed in Escherichia coli using ATF2 as substrate by radioisotope-based assay
Homo sapiens = species on record: Homo sapiens; assay: Selectivity index, ratio of IC50 for recombinant human p38-alpha to IC50 for GST-fused recombinant human ALK5
How it was run: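 Ratio of p38α IC50 to ALK5 IC50. ALK5 was a human recombinant GST-fusion protein expressed in Sf9 insect cells via baculovirus. p38α was […] human recombinant protein expressed in E. coli and purified on Ni-NTA agarose. Both were run in a radioisotopic ³³P protein kinase assay (³³PanQinase), with casein as the ALK5 substrate and ATF2 as the p38α substrate.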

TGF-beta receptor type-1 = target: T1, TGF-beta receptor type-1 (Homo sapiens, UniProt P36897); assay: Inhibition of GST-fused recombinant human ALK5 expressed in baculovirus-infected insect Sf9 cells using casein as substrate by radioisotope-based assay
T1 sequence (P36897 whole entry): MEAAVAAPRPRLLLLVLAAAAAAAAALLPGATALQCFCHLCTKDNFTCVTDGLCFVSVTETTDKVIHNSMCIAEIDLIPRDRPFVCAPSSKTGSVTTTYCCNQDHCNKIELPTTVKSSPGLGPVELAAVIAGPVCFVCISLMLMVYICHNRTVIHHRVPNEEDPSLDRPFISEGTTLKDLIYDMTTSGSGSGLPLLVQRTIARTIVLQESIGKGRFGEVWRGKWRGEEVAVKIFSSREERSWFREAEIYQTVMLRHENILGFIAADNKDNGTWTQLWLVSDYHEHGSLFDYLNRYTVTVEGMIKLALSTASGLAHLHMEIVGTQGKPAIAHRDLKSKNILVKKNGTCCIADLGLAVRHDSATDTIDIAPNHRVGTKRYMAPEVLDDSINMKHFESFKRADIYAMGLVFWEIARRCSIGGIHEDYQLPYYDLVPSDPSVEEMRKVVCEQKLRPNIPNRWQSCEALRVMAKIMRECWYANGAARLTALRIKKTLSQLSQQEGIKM

[2] = target: T2, TGF-beta receptor type-1 (Homo sapiens) (UniProt P36897); assay: Potency index, ratio of SB-505124 IC50 to compound IC50 for GST-fused recombinant human ALK5 expressed in baculovirus-infected insect Sf9 cells
T2 sequence (whole entry): T1 sequence (P36897 whole entry)

[3] = Drug level in rat bile treated with [14C]-EW-7197, po by LC-MS analysis; format: ADME, organism-based; conditions: in vivo
Plasma [4] = assay: Drug level in rat plasma treated with [14C]-EW-7197, po by LC-MS analysis; format: ADME, organism-based; conditions: in vivo
[5] = Retention time of the compound in rat urine treated with [14C]-EW-7197, po by LC-MS analysis; format: ADME, organism-based
[6] = Drug level in rat feces treated with [14C]-EW-7197, po by LC-MS analysis; format: ADME, organism-based; conditions: in vivo
[7] = Retention time of the compound in rat bile treated with [14C]-EW-7197, po by LC-MS analysis; format: ADME, organism-based
[8] = Drug level in rat urine treated with [14C]-EW-7197, po by LC-MS analysis; format: ADME, organism-based; conditions: in vivo
Plasma [9] = assay: Retention time of the compound in rat plasma treated with [14C]-EW-7197, po by LC-MS analysis; format: ADME, organism-based
[10] = Drug metabolism in po dosed rat bile assessed as formation of 4-([1,2,4]triazolo[1,5-a]pyridin-6-yl)-5-(6-methylpyridin-2-yl)-1H-imidazole-2-carboxylic acid by LC-MS analysis; format: ADME, organism-based; conditions: in vivo
Plasma [11] = assay: Drug metabolism in po dosed rat plasma assessed as formation of (4-([1,2,4]triazolo[1,5-a]pyridin-6-yl)-5-(6-methylpyridin-2-yl)-1H-imidazol-2-yl)methanol by LC-MS analysis; format: ADME, organism-based; conditions: in vivo
Plasma [12] = assay: Retention time of the compound in po dosed rat plasma by LC-MS analysis; format: ADME, organism-based; conditions: in vivo
Plasma [13] = assay: Drug metabolism in po dosed rat plasma assessed as formation of 4-([1,2,4]triazolo[1,5-a]pyridin-6-yl)-5-(6-methylpyridin-2-yl)-1H-imidazole-2-carbaldehyde by LC-MS analysis; format: ADME, organism-based; conditions: in vivo
[14] = Drug metabolism in po dosed rat feces assessed as formation of 4-([1,2,4]triazolo[1,5-a]pyridin-6-yl)-5-(6-methylpyridin-2-yl)-1H-imidazole-2-carbaldehyde by LC-MS analysis; format: ADME, organism-based; conditions: in vivo
[15] = Drug metabolism in po dosed rat bile assessed as formation of 4-([1,2,4]triazolo[1,5-a]pyridin-6-yl)-5-(6-methylpyridin-2-yl)-1H-imidazole-2-carbaldehyde by LC-MS analysis; format: ADME, organism-based; conditions: in vivo
[16] = Drug metabolism in po dosed rat urine assessed as formation of 4-([1,2,4]triazolo[1,5-a]pyridin-6-yl)-5-(6-methylpyridin-2-yl)-1H-imidazole-2-carboxylic acid by LC-MS analysis; format: ADME, organism-based; conditions: in vivo
[17] = Drug metabolism in po dosed rat urine assessed as formation of (4-([1,2,4]triazolo[1,5-a]pyridin-6-yl)-5-(6-methylpyridin-2-yl)-1H-imidazol-2-yl)methanol by LC-MS analysis; format: ADME, organism-based; conditions: in vivo
Plasma [18] = assay: Drug metabolism in po dosed rat plasma assessed as formation of 4-([1,2,4]triazolo[1,5-a]pyridin-6-yl)-5-(6-methylpyridin-2-yl)-1H-imidazole-2-carboxylic acid by LC-MS analysis; format: ADME, organism-based; conditions: in vivo
[19] = Drug metabolism in po dosed rat feces assessed as formation of (4-([1,2,4]triazolo[1,5-a]pyridin-6-yl)-5-(6-methylpyridin-2-yl)-1H-imidazol-2-yl)methanol by LC-MS analysis; format: ADME, organism-based; conditions: in vivo
[20] = Drug metabolism in po dosed rat feces assessed as formation of 4-([1,2,4]triazolo[1,5-a]pyridin-6-yl)-5-(6-methylpyridin-2-yl)-1H-imidazole-2-carboxylic acid by LC-MS analysis; format: ADME, organism-based; conditions: in vivo
[21] = Drug metabolism in po dosed rat urine assessed as formation of 4-([1,2,4]triazolo[1,5-a]pyridin-6-yl)-5-(6-methylpyridin-2-yl)-1H-imidazol-2-ol by LC-MS analysis; format: ADME, organism-based; conditions: in vivo

Chain of Mitogen-activated protein kinase 14 (Q16539 whole entry, the tested form may be a part): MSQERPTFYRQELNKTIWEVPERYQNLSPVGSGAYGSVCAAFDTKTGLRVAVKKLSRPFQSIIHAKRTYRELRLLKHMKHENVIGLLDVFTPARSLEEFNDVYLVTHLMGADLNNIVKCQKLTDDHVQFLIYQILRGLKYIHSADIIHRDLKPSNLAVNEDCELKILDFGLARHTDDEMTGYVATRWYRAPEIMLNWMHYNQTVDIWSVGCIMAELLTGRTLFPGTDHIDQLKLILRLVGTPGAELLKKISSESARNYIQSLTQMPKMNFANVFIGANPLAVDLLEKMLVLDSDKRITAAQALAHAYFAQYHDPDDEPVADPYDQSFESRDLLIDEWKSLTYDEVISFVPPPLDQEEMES

IC50 [1] | Ratio IC50 (Homo sapiens) | IC50 (TGF-beta receptor type-1) | SMILES | other results
> 10000 nM | > 128 | 78 nM | Cc1cccc(-c2nn(CC(=O)Nc3ccccc3)cc2-c2ccc3ncnn3c2)n1 | –
1050 nM | 39 | 27 nM | Cc1cccc(-c2[nH]c(CNC(=S)c3ccccc3F)nc2-c2ccc3ncnn3c2)n1 | –
1490 nM | 41 | 36 nM | Cc1cccc(-c2[nH]c(CNC(=S)c3cccc(C#N)c3)nc2-c2ccc3ncnn3c2)n1 | –
5110 nM | 284 | 18 nM | Cc1cccc(-c2nn(CC(=S)Nc3cccc(C#N)c3)cc2-c2ccc3ncnn3c2)n1 | Ratio IC50 [2]: 3
> 10000 nM | > 111 | 90 nM | Cc1cccc(-c2[nH]c(CNC(=O)c3cccc(C#N)c3)nc2-c2ccc3ncnn3c2)n1 | –
– | – | – | Cc1cccc(-c2[nH]c(C=O)nc2-c2ccc3ncnn3c2)n1 | Drug metabolism [3]: metabolite_detected; Drug metabolism (Plasma [4]): metabolite_detected; Retention_time [5]: 62.37 min; Drug metabolism [6]: metabolite_detected
2830 nM | 129 | 22 nM | Cc1cccc(-c2[nH]c(CNC(=S)c3cccc(C(N)=O)c3)nc2-c2ccc3ncnn3c2)n1 | –
5210 nM | 180 | 29 nM | Cc1cccc(-c2nn(CC(=S)Nc3ccccc3F)cc2-c2ccc3ncnn3c2)n1 | –
> 10000 nM | > 118 | 85 nM | Cc1cccc(-c2nn(CC(=O)Nc3ccccc3F)cc2-c2ccc3ncnn3c2)n1 | –
3770 nM | 79 | 48 nM | Cc1cccc(-c2[nH]c(CNC(=S)c3ccccc3)nc2-c2ccc3ncnn3c2)n1 | –
> 10000 nM | > 370 | 27 nM | Cc1cccc(-c2nn(CC(=O)Nc3cccc(C#N)c3)cc2-c2ccc3ncnn3c2)n1 | –
> 10000 nM | > 175 | 57 nM | Cc1cccc(-c2[nH]c(CNC(=O)c3ccccc3)nc2-c2ccc3ncnn3c2)n1 | –
– | – | – | Cc1cccc(-c2[nH]c(CO)nc2-c2ccc3ncnn3c2)n1 | Drug metabolism (Plasma [4]): metabolite_detected; Retention_time [7]: 53.65 min; Drug metabolism [6]: metabolite_detected; Drug metabolism [8]: metabolite_detected
> 10000 nM | > 278 | 36 nM | Cc1cccc(-c2nn(CC(=O)Nc3cccc(C(N)=O)c3)cc2-c2ccc3ncnn3c2)n1 | –
> 10000 nM | > 94 | 106 nM | Cc1cccc(-c2[nH]c(CNC(=O)c3cccc(C(N)=O)c3)nc2-c2ccc3ncnn3c2)n1 | –
– | 28 | – | Cc1cccc(-c2[nH]c(Cc3cccc(C(N)=O)c3)nc2-c2ccc3nccnc3c2)n1 | –
– | – | – | Cc1cccc(-c2[nH]c(C(=O)O)nc2-c2ccc3ncnn3c2)n1 | Retention_time (Plasma [9]): 24.43 min; Drug metabolism [3]: metabolite_detected; Drug metabolism [6]: metabolite_detected; Drug metabolism [8]: metabolite_detected
– | – | – | Cc1cccc(-c2[nH]c(CN)nc2-c2ccc3ncnn3c2)n1 | Retention_time [7]: 68.77 min
– | – | – | Cc1cccc(-c2[nH]c(O)nc2-c2ccc3ncnn3c2)n1 | Retention_time [7]: 54.56 min; Drug metabolism [8]: metabolite_detected
– | – | – | Cc1cccc(-c2[nH]c(CNc3ccccc3F)nc2-c2ccc3ncnn3c2)n1 [VACTOSERTIB] | Drug metabolism [10]: metabolite_detected; Drug metabolism (Plasma [11]): metabolite_detected; Retention_time (Plasma [12]): 71.53 min; Drug metabolism (Plasma [13]): metabolite_detected; Drug metabolism [14]: metabolite_detected; Drug metabolism [15]: metabolite_detected; Drug metabolism [16]: metabolite_detected; Drug metabolism [17]: metabolite_detected; Drug metabolism (Plasma [18]): metabolite_detected; Drug metabolism [19]: metabolite_detected; Drug metabolism [20]: metabolite_detected; Drug metabolism [21]: metabolite_detected
> 10000 nM | > 270 | 37 nM | Cc1cccc(-c2[nH]c(CNC(=O)c3ccccc3F)nc2-c2ccc3ncnn3c2)n1 | –

— ChEMBL document CHEMBL3259570, “4-([1,2,4]Triazolo[1,5-a]pyridin-6-yl)-5(3)-(6-methylpyridin-2-yl)imidazole and -pyrazole derivatives as potent and selective inhibitors of transforming growth factor-β type I receptor kinase” (Bioorg Med Chem, 2014)
